The text below walks through data of ChEMBL document CHEMBL1145359, “Synthesis and anticonvulsant activity of 4-(2-(2,6-dimethylphenylamino)-2-oxoethylamino)-N-(substituted)butanamides: a pharmacophoric hybrid approach” (Bioorg Med Chem Lett, 2007).

The test system of data set [1] is Mus musculus. The data set is described as follows: Anticonvulsant activity against maximal-electroshock-induced seizure in mouse at 100 mg/kg, ip after 0.5 hrs. Details: dose 100 mg/kg. In kind it is functional, organism-based. In short, it runs like this: (§1)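 Mice received the compound intraperitoneally at 30, 100 or 300 mg/kg and were challenged with maximal electroshock 0.5 h later, scoring prevention of seizure spread. The value recorded is the minimum dose protecting half or more of the mice. A dash means no activity up to 300 mg/kg. A vehicle-treated control group was included.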

The test system of data set [2] is Mus musculus. The data set is described as follows: Anticonvulsant activity against subcutaneous picrotoxin-induced seizure in mouse at 300 mg/kg, ip after 4 hrs. It counts as functional, organism-based. Details: dose 300 mg/kg. In short, it runs like this: (§2)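 Mice given intraperitoneal doses of 30, 100 and 300 mg/kg, with a vehicle-only control, then challenged with subcutaneous picrotoxin. Protection assessed at 0.5 h and 4 h after dosing. Recorded value is the lowest dose protecting half or more of the animals; a dash means no activity at 300 mg/kg.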

In data set [3] the test system is Mus musculus. The data set can be described thus: Anticonvulsant activity against subcutaneous pentylenetetrazole-induced seizure in mouse at 300 mg/kg, ip after 0.5 hrs. Also noted: dose 300 mg/kg. In kind it is functional, organism-based. In short, it runs like this: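 Intraperitoneal dosing in mice at 30, 100 or 300 mg/kg, followed 0.5 h later by a subcutaneous pentylenetetrazole challenge, scoring protection against seizures (a seizure-threshold test). The value recorded is the minimum dose active in half or more of the mice. A dash means no activity at 300 mg/kg. A vehicle-treated control group was included.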

Data set [4] deals with Mus musculus. The data set is described as follows: Acute neurotoxicity in mouse at 300 mg/kg, ip after 4 hrs by rotarod test. Also noted: dose 300 mg/kg, route intraperitoneal. It counts as toxicity, organism-based. The conditions noted are these: in vivo. In short, it runs like this: (§3)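 Mice dosed intraperitoneally at 30, 100 and 300 mg/kg; motor impairment scored at 0.5 h and 4 h after dosing. The value recorded is the minimum dose at which the effect appeared in half or more of the mice. A dash means no effect at the top dose of 300 mg/kg. A vehicle-treated control group was included.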
For orientation: Falling from the rotarod earlier than controls is read as motor impairment.

In data set [5] the test system is Mus musculus. The data set can be described thus: Anticonvulsant activity against subcutaneous picrotoxin-induced seizure in mouse at 100 mg/kg, ip after 0.5 hrs. In kind it is functional, organism-based. Details: dose 100 mg/kg. In short, it runs like this: as §2
Data set [6] relates to Mus musculus. The data set is described as follows: Acute neurotoxicity in mouse at 300 mg/kg, ip after 0.5 hrs by rotarod test. In kind it is toxicity, organism-based. Also noted: dose 300 mg/kg, route intraperitoneal. The conditions noted are these: in vivo. In short, it runs like this:
as §3

Data set [7] deals with Mus musculus. The data set is described as follows: Anticonvulsant activity against subcutaneous picrotoxin-induced seizure in mouse at 30 mg/kg, ip after 0.5 hrs. It counts as functional, organism-based. Also noted: dose 30 mg/kg. In short, it runs like this:
as §2

Data set [8] concerns Mus musculus. The data set is described as follows: Anticonvulsant activity against subcutaneous picrotoxin-induced seizure in mouse at 100 mg/kg, ip after 4 hrs. It counts as functional, organism-based. Details: dose 100 mg/kg. In short, it runs like this:
as §2

Data set [9] has as its system Mus musculus. The data set can be described thus: Acute neurotoxicity in mouse at 100 mg/kg, ip after 0.5 hrs by rotarod test. In kind it is toxicity, organism-based. Also noted: dose 100 mg/kg, route intraperitoneal. The conditions noted are these: in vivo. In short, it runs like this:
as §3

Data set [10] concerns Mus musculus. The data set is described as follows: Anticonvulsant activity against subcutaneous pentylenetetrazole-induced seizure in mouse at 30 mg/kg, ip after 0.5 hrs. In kind it is functional, organism-based. Details: dose 30 mg/kg. In short, it runs like this:
(§4)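 Mice dosed intraperitoneally at 30, 100 and 300 mg/kg, with a vehicle-treated control, then challenged with subcutaneous pentylenetetrazole to detect elevation of seizure threshold. Read 0.5 h after dosing.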

For data set [11], the system named is Mus musculus. The data set can be described thus: Anticonvulsant activity against maximal-electroshock-induced seizure in mouse at 300 mg/kg, ip after 0.5 hrs. In kind it is functional, organism-based. Also noted: dose 300 mg/kg. In short, it runs like this: as §1
Data set [12] relates to Mus musculus. The data set can be described thus: Anticonvulsant activity against subcutaneous pentylenetetrazole-induced seizure in mouse at 100 mg/kg, ip after 0.5 hrs. It counts as functional, organism-based. Details: dose 100 mg/kg. In short, it runs like this: as §4
The subject of data set [13] is Mus musculus. The data set can be described thus: Anticonvulsant activity against subcutaneous picrotoxin-induced seizure in mouse at 30 mg/kg, ip after 4 hrs. In kind it is functional, organism-based. Also noted: dose 30 mg/kg. In short, it runs like this: as §2
Data set [14] deals with Mus musculus. The data set can be described thus: Anticonvulsant activity against maximal-electroshock-induced seizure in mouse at 30 mg/kg, ip after 0.5 hrs. Also noted: dose 30 mg/kg. In kind it is functional, organism-based. In short, it runs like this:
as §1

Data set [15] concerns Mus musculus. The data set can be described thus: Acute neurotoxicity in mouse at 100 mg/kg, ip after 4 hrs by rotarod test. The conditions noted are these: in vivo. Details: dose 100 mg/kg, route intraperitoneal. In kind it is toxicity, organism-based. In short, it runs like this:
as §3

For data set [16], the system named is Mus musculus. The data set is described as follows: Anticonvulsant activity against subcutaneous picrotoxin-induced seizure in mouse at 10 mg/kg, ip after 0.5 hrs. Details: dose 10 mg/kg. It counts as functional, organism-based.

Activity calls are given as the source filed them.

`Cc1cccc(C)c1NC(=O)CNCCCC(=O)Nc1ccccc1`: the result in data set [1] and in [5] was Active. Further, the outcome in data set [2] and in data set [3] was inactive. The result in data set [4] and in data set [6] was Active.

As for `CCC1(c2ccccc2)C(=O)NC(=O)NC1=O` [PHENOBARBITAL], the outcome in [7], in [8], in data set [1] and in data set [10] was Active. The outcome in data set [9] and in [4] was Active.

As to `Cc1cccc(C)c1NC(=O)CNCCCC(=O)N(c1ccccc1)c1ccccc1`, the result in data set [2], in [11] and in [5] was Active. The result in data set [3] was inactive. Moreover, the Activity result in [4] is “Not Active”; in data set [6], “Active”.

For the compound `Cc1cccc(NC(=O)CCCNCC(=O)Nc2c(C)cccc2C)c1`, the result in [7] and in data set [8] was Active. The result in [11] and in [3] was inactive. In addition, the Activity entry was “Not Active” in data set [4] and “Active” in [6].

On to `CCC1(C)CC(=O)NC1=O` (centres undefined) [ETHOSUXIMIDE], for which the result in data set [2] and in data set [11] was inactive. Also, the Activity result in [4] and in data set [6] was “Not Active” each time. The result in data set [12] was Active.

On to `Cc1cccc(C)c1NC(=O)CNCCCC(=O)Nc1ccccc1Br`, for which the outcome in data set [7], in data set [1] and in data set [13] was Active. Further, the result in data set [3] was inactive. The result in [4] and in data set [6] was Active.

Turning to `Cc1cccc(C)c1NC(=O)CNCCCC(=O)Nc1cccc(Cl)c1C`, the result in data set [8], in [1] and in [5] was Active. Besides, the outcome in data set [3] was inactive. Also, the Activity entry is “Not Active” in [4] and “Active” in data set [6].

In the case of `Cc1cccc(C)c1NC(=O)CNCCCC(=O)N(C)C`, the result in [8] and in data set [5] was Active. Also, the result in data set [11] and in data set [3] was inactive. Also, the Activity result in data set [4] is recorded as “Active”; in data set [6] it was “Not Active”.

Turning to `Cc1cccc(C)c1NC(=O)CNCCCC(=O)O`, the result in [7], in [8] and in data set [1] was Active. Further, the result in data set [3] was inactive. For the same compound, the Activity result in [4] is given as “Not Active”; in [6] it was “Active”.

For `Cc1cccc(C)c1NC(=O)CNCCCC(=O)N1CCCCC1`, the outcome in data set [1] and in [5] was Active. Moreover, the result in [9] and in data set [4] was Active. In addition, the outcome in data set [2] and in [3] was inactive.

For `Cc1cccc(C)c1NC(=O)CNCCCC(=O)N1CCN(c2cccc(C(F)(F)F)c2)CC1`, the outcome in data set [7] and in [8] was Active. Moreover, the outcome in [11] and in data set [3] was inactive. In addition, the Activity entry in data set [4] and in data set [6] was “Not Active” in each case.

For `O=C1NC(=O)C(c2ccccc2)(c2ccccc2)N1` [PHENYTOIN], the result in data set [14] was Active. Also, the result in data set [9] and in data set [15] was Active. For the same compound, the result in [2] and in [3] was inactive.

In the case of `Cc1cccc(C)c1NC(=O)CCCNCC(=O)Nc1c(C)cccc1C`, the result in data set [16], in data set [1], in data set [13] and in data set [10] was Active. The values for the Activity result in [4] and in data set [6] were “Not Active” and “Active”, respectively.

As for `Cc1cccc(C)c1NC(=O)CNCCCC(=O)N1CCC(C)CC1`, the result in [8] and in [5] was Active. Besides, the result in data set [9] and in [15] was Active. In addition, the outcome in data set [11] and in data set [3] was inactive.

For `CCCCN(CCCC)C(=O)CCCNCC(=O)Nc1c(C)cccc1C`, the outcome in data set [7], in [8] and in [1] was Active. In addition, the result in data set [3] was inactive. Further, the figures for the Activity entry in data set [4] and in [6] were “Not Active” and “Active”, respectively.

For the compound `Cc1ccc(NC(=O)CCCNCC(=O)Nc2c(C)cccc2C)c(C)c1`, the outcome in [8], in data set [1], in data set [3] and in [5] was Active. Further, the outcome in [4] and in [6] was Active.
